According to ChEMBL document CHEMBL1140288, “First synthesis and evaluation of the inhibitory effects of aza analogues of TSAO on HIV-1 replication” (J Med Chem, 2005):

Experiments:
CCRF-CEM [1] = assay: Concentration of compound inhibiting Glu138-Lys mutant HIV-1(IIIB) induced cytopathicity in CEM cell culture by 50%; format: functional, cell-based; conditions: Homo sapiens
Outline: (§1)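 CEM cells at 4 × 10⁵ per mL infected at ~100 CCID₅₀ per mL of cell suspension, then mixed 1:1 with compound dilutions in microtiter wells. Giant cell formation was scored microscopically after 4 days. EC₅₀ is the concentration inhibiting virus-induced cytopathicity by 50%. Mutant HIV-1(IIIB) RT strains were selected as described previously.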

MT4 [2] = assay: Concentration of compound required to inhibit HIV-1(IIIB) induced cytopathicity in MT-4 cell culture by 50%; format: functional, cell-based; conditions: Homo sapiens
Outline: (§2)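 MT-4 cells at 3 × 10⁵ per mL were infected with HIV-1(III_B) or HIV-2(ROD) at ∼100 CCID₅₀ per mL, then mixed 1:1 with compound dilutions. After 4 days, viability was read by the MTT method. EC₅₀ was taken as the concentration giving 50% protection against HIV-induced cytopathicity.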

CCRF-CEM [3] = assay: Concentration of compound required to inhibit HIV-1(IIIB) induced cytopathicity in CEM cell culture by 50%; format: functional, cell-based; conditions: Homo sapiens
Outline: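 CEM cells at 4 × 10⁵ per mL were infected with HIV-1(III_B) at ∼100 CCID₅₀ per mL and mixed 1:1 with serial compound dilutions. Giant cell formation was scored microscopically after 4 days. EC₅₀ was taken as the concentration giving 50% inhibition of virus-induced cytopathicity.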

[4] = Concentration of compound required to reduce by 50% the number of viable cells in mock infected CEM cell cultures; format: functional; conditions: Homo sapiens, CCRF-CEM
Outline: (§3)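 Mock-infected CEM cells (4 × 10⁵ per mL) or MT-4 cells (3 × 10⁵ per mL) were exposed to serial compound dilutions for 4 days. CC₅₀ was the concentration reducing the number of viable cells by 50%.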

CCRF-CEM [5] = assay: Concentration of compound required to inhibit HIV-2 (ROD) induced cytopathicity in CEM cell culture by 50%; format: functional, cell-based; conditions: Homo sapiens; outline: as §1
MT4 [6] = assay: Concentration of compound required to inhibit HIV-2 (ROD) induced cytopathicity in MT-4 cell culture by 50%; format: functional, cell-based; conditions: Homo sapiens; outline: as §2
CCRF-CEM [7] = assay: Concentration of compound inhibiting Tyr181- Cys mutant HIV-1(IIIB) induced cytopathicity in CEM cell culture by 50%; format: functional, cell-based; conditions: Homo sapiens; outline: as §1
CCRF-CEM [8] = assay: Concentration of compound inhibiting Lys103-Asn mutant HIV-1(IIIB) induced cytopathicity in CEM cell culture by 50%; format: functional, cell-based; conditions: Homo sapiens; outline: as §1
MT4 [9] = assay: Concentration of compound required to reduce by 50% the number of viable cells in mock infected MT-4 cell cultures; format: functional; conditions: Homo sapiens; outline: as §3
[10] = test system: Human immunodeficiency virus 1; assay: Concentration of compound inhibiting Tyr181Cys mutant HIV-1(IIIB) induced cytopathicity in CEM cell culture by 50%; format: functional, organism-based; conditions: Human immunodeficiency virus 1, CCRF-CEM; outline: as §1

| SMILES | EC50 (CCRF-CEM [1]) [µM] | EC50 (MT4 [2]) [µM] | EC50 (CCRF-CEM [3]) [µM] | CC50 [4] [µM] | EC50 (CCRF-CEM [5]) [µM] | EC50 (MT4 [6]) [µM] | EC50 (CCRF-CEM [7]) [µM] | EC50 (CCRF-CEM [8]) [µM] | CC50 (MT4 [9]) [µM] | EC50 [10] [µM] |
| --- | --- | --- | --- | --- | --- | --- | --- | --- | --- | --- |
| Cc1cn([C@@H]2O[C@H](CO[Si](C)(C)C(C)(C)C)[C@@]3(OS(=O)(=O)C=C3N)[C@H]2O[Si](C)(C)C(C)(C)C)c(=O)[nH]c1=O | 4.6 | 0.06 | 0.06 | 16 | > 4 | > 20 | 3 | 0.4 | 14 |  |
| Cc1cn([C@@H]2O[C@H](CO[Si](C)(C)C(C)(C)C)[C@@]3(NS(=O)(=O)C=C3N)[C@H]2O[Si](C)(C)C(C)(C)C)c(=O)[nH]c1=O |  | 0.53 | 0.33 | 19.1 | > 10 | > 100 |  |  | 105 | > 10 |
| Cc1cn([C@@H]2O[C@H](CO[Si](C)(C)C(C)(C)C)[C@]3(C(N)=CS(=O)(=O)N3C)[C@H]2O[Si](C)(C)C(C)(C)C)c(=O)[nH]c1=O |  | 1.6 | 3.5 | 21.6 | > 10 | > 20 |  |  | 19 | > 10 |
| Cc1cn([C@@H]2O[C@H](CO[Si](C)(C)C(C)(C)C)[C@@]3(NS(=O)(=O)C=C3N)[C@H]2O[Si](C)(C)C(C)(C)C)c(=O)n(C(=O)OC(C)(C)C)c1=O |  | 0.13 | 0.43 | 21.2 | > 10 |  |  | 5 | 19 |  |
| CCn1c(=O)c(C)cn([C@@H]2O[C@H](CO[Si](C)(C)C(C)(C)C)[C@@]3(NS(=O)(=O)C=C3N)[C@H]2O[Si](C)(C)C(C)(C)C)c1=O | > 2 |  | 0.31 | 4.9 |  |  |  | > 2 |  | > 2 |
| Cc1cn([C@@H]2O[C@H](CO[Si](C)(C)C(C)(C)C)[C@@]3(NS(=O)(=O)C=C3N)[C@H]2O[Si](C)(C)C(C)(C)C)c(=O)n(C)c1=O | > 10 |  | 0.22 | 5.8 |  |  |  | 4 |  | > 10 |
| Cc1cn([C@@H]2O[C@H](CO[Si](C)(C)C(C)(C)C)[C@]3(C(N)=CS(=O)(=O)N3C)[C@H]2O[Si](C)(C)C(C)(C)C)c(=O)n(C)c1=O |  | 0.66 | 2.5 | > 250 | > 250 | > 200 |  |  | > 200 | > 250 |
| Cc1cn([C@@H]2O[C@H](CO[Si](C)(C)C(C)(C)C)[C@]3(C(N)=CS(=O)(=O)N3C)[C@H]2O[Si](C)(C)C(C)(C)C)c(=O)n(C(=O)OC(C)(C)C)c1=O |  | 1.8 | 3.5 | 20.6 | > 10 | > 20 |  |  | 20 | > 10 |
